In the library only some 4.9% were active in any assay of this set; here they are far more common.
NPY2 pot ag = human NPY-Y2 potentiation or agonism, primary screen; P49146; cells expressing NPY-Y2, potentiator/agonist read-out; activation, % at 3.6 µM; actives 0.45% (n = 220,000); AID 1359; in the data active means activation above about 27%;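 further: cells stimulated with NPY near EC25 plus isoproterenol at EC100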
Target sequence (P49146 whole entry, looked up): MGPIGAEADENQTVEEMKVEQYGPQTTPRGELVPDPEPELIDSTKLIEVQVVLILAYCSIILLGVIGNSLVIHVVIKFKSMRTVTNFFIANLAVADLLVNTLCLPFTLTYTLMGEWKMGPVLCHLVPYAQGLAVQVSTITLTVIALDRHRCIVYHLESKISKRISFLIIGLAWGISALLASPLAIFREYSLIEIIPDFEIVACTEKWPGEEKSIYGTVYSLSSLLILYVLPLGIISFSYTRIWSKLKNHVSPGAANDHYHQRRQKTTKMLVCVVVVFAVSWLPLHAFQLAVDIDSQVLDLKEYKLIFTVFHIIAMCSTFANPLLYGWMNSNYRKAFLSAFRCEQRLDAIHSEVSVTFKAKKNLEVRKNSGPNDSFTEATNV
NPY-Y2 antag = blocks the human neuropeptide Y Y2 receptor; P49146; NPY-Y2 expressing cells, antagonist mode; inhibition, % at 2.7 µM; actives 0.99% (n = 140,000); in the data active means inhibition above about 17%
WT yeast gro inh = growth inhibition of WT yeast, mitochondrial fusion screen | inhibition, % at 10 µM | AID 1362 | mitochondrial fusion phenotypic screen, WT strain | actives 2.1% (n = 190,000); in the data active means inhibition above about 58%; tested in S. cerevisiae
RAM network inh = blocks the yeast RAM network | S. cerevisiae dse1pr::URA3 reporter, 5-FOA growth OD615, 2 d; analog-sensitive cbk1-as2 kinase mutant strain | inhibition, % at 50 µM | actives 1.8% (n = 190,000) | AID 868;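 active means inhibition above a set limit, 3 SD over mean compound inhibition, cut at about 8.4% in these data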;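 further: inhibition rescues growth on 5-FOA so higher OD means more RAM inhibition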
NPY-Y1 antag = NPY-Y1 (human) receptor antagonism; HEK293-CNG Y1 cells, membrane potential fluorescence; NPY at EC95, then isoproterenol; AID 1040; inhibition, % at 3.6 µM; actives 1% (n = 200,000); P25929;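 active means inhibition above the campaign mean inhibition of all tested compounds plus 3 SD, cut at about 20% in these data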
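Material: HEK293 cells co-expressing NPY Y1 receptor and cyclic-nucleotide gated channel. Timing: compound incubation 1 h at room temperature, readout 45 min post-stimulation. Signal: fluorescence, membrane potential probe.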
NPY1 pot ag = human NPY-Y1 potentiation or agonism, primary screen; P25929; NPY-Y1 expressing cells, potentiator/agonist activation; activation, % at 3.6 µM; actives 0.37% (n = 220,000); AID 1304; in the data active means activation above about 33%, passing the limit was not always enough;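 further: cells stimulated with NPY at EC10 then isoproterenol at EC100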
Each line names hits and unclear results; the compound was inactive in the other large screens.

CCc1cccc(NC(=S)N2CCC(c3ccccc3)C2)c1 (configuration not stated)	WT yeast gro inh 76 (no result: NPY-Y2 antag)
COc1ccc(/C=N/NC(=S)SC)cc1OC	WT yeast gro inh 61 (no result: NPY-Y2 antag)
COc1ccc(Cl)cc1NC(=S)NCCSc1ccc(C)cc1	WT yeast gro inh 78, RAM network inh 9.4
COc1ccc(C)cc1NC(=S)NC12CN3CN(CN(C3)C1)C2	none (no result: NPY-Y2 antag)
CC(=O)C1=C(C)NC(SCC(=O)c2ccc(Cl)cc2)=C(C#N)C1CC(C)C (configuration not stated)	RAM network inh 9.1
CCS(=O)(=O)CCSc1nc2c(cc1C#N)CCCC2	WT yeast gro inh 60.6
Cc1ccc(-n2nnnc2SCC(=O)N2CCc3ccccc3C2)c(C)c1	WT yeast gro inh 61
CC(C)C(=O)N(c1cc2sc(=O)oc2c2ccccc12)S(=O)(=O)c1cccs1	WT yeast gro inh 92
Cc1nn(-c2ccccc2)c2c1C(c1ccc([N+](=O)[O-])cc1)N1C(=N2)C(=O)Nc2ccccc21 (configuration not stated)	none
CCn1nnnc1-c1ccc(OC)c(S(=O)(=O)Nc2ccc(OC)cc2)c1	none
CCOC(=O)c1c(CSc2ccccc2)n(C)c2cc(Br)c(O)c(CN(C)C)c12	none (no result: NPY-Y2 antag, WT yeast gro inh, RAM network inh, NPY-Y1 antag)
Cc1ccc(Sc2ccc(CN3CCCC3)cc2[N+](=O)[O-])cc1	none (no result: NPY-Y2 antag)
Cc1nc(-c2ccc(S(=O)(=O)N3CCN(CCc4ccccc4)CC3)s2)cs1	none (no result: NPY-Y2 antag, WT yeast gro inh, RAM network inh, NPY-Y1 antag)
FCCCOc1ccc(-c2nccc(-c3ccc(Cl)cc3)n2)cc1	RAM network inh 8.8
COc1ccc(C(=O)c2c(C(F)(F)F)oc3c2C(=O)c2ccccc2C3=O)cc1OC	WT yeast gro inh 90.4
Cc1cc(C(F)(F)F)c(C#N)c(N2CCOCC2)n1	none
c1csc(C(c2nnnn2C2CCCC2)N2CCCC3(CCCCC3)C2)c1 (configuration not stated)	WT yeast gro inh 70.5
CC(NC(=S)NCc1ccc(F)cc1)C12CC3CC(CC(C3)C1)C2 (configuration not stated)	WT yeast gro inh 77.4 (no result: NPY-Y2 antag)
COCCOC(=O)C1=C(C)NC(=O)NC1/C=C/c1ccccc1 (configuration not stated)	none
NC1=NC(=O)/C(=C/c2cn(CCC(=O)O)nc2-c2ccc(Cl)cc2)S1	RAM network inh 8.6
COC(=O)c1[nH]c2cccc(OC)c2c1NC(=O)CCN1CCN(c2ccccc2F)CC1	none
COc1ccc(Oc2ccc(/C=N/NC(=O)c3cccnc3)cc2[N+](=O)[O-])cc1	none (no result: NPY-Y2 antag)
CCCCNc1oc(-c2cccs2)nc1S(=O)(=O)c1ccccc1	RAM network inh 9.5
O=c1cc2c(nn1Cc1cccc(Cl)c1)-c1ccccc1CC2	WT yeast gro inh 81
Cc1cccc(N2CCN(C(=O)c3ccc(Cl)c(S(=O)(=O)NCc4ccco4)c3)CC2)c1C	WT yeast gro inh 74
CCOC(=O)c1c(C)sc(Sc2ccc(Cl)cc2[N+](=O)[O-])c1OC	WT yeast gro inh 76
CC(=O)c1ccc(NC(=O)C(C)OC(=O)c2ccc(NS(=O)(=O)c3ccc(F)c(F)c3)cc2)cc1 (configuration not stated)	RAM network inh 9.2
CNc1ccccc1C(C)(C)c1cc(-c2cc(C)cc(C)c2)no1	none
O=C(O)COc1ccccc1/C=N/NC(=O)CSc1nc2ccccc2c(=O)n1-c1ccc(Cl)cc1	none (no result: NPY-Y2 antag, WT yeast gro inh, RAM network inh, NPY-Y1 antag)
O=c1[nH]c(N2CCc3ccccc3C2)nc2c1CCC2	none
COCCNC(=O)C1CC(c2ccc(F)cc2)=NO1 (configuration not stated)	none
Cn1c(=O)[nH]c(=O)c2c1nc(Br)n2CCSc1ncccn1	WT yeast gro inh 75
Cc1ccc(-n2c(SCC(=O)Nc3cccc(S(=O)(=O)NC4=NCCCCC4)c3)nc3ccccc3c2=O)cc1	RAM network inh 9.8
COc1ccc(Cl)cc1NC(=O)Nn1cnnc1	none
COc1ccc(C(=O)OCn2nnc3ccccc3c2=O)cc1OC	RAM network inh 8.8
O=S(=O)(c1ccc(F)cc1)N(CCO)CC(O)Cn1c2ccccc2c2ccccc21 (configuration not stated)	RAM network inh 8.7
Cn1cc(C(=O)c2ccc(Cl)cc2Cl)cc1C(=O)N/N=C(\N)COc1ccccc1	none
O=C(COC(=O)CSc1cc(Cl)ccc1Cl)NCc1ccc2c(c1)OCO2	none
CCCCc1ccc(NC(=O)CSC2=C(C#N)C(c3ccco3)C3=C(CCCC3=O)N2)cc1 (configuration not stated)	NPY2 pot ag 98, NPY1 pot ag 99
C/C(N)=C(/C#N)C(=O)COC(=O)CSc1ccc2ccccc2c1	none
O=C(CNCc1ccccc1)Nc1ccc(F)cc1	none (no result: NPY-Y2 antag)
O=C(O)c1cc(NC(=O)c2ccc(Cl)c([N+](=O)[O-])c2)cc(C(=O)O)c1	none (no result: NPY-Y2 antag)
O=C(CN(Cc1ccccc1)C(=O)CSc1nnc(COc2ccccc2)o1)NC1CCCC1	RAM network inh 8.6
CCN(CC(O)Cn1c2ccccc2c2ccccc21)S(=O)(=O)c1ccc(F)cc1 (configuration not stated)	WT yeast gro inh 65, RAM network inh 11
O=C(CC1CCCCC1)Nc1ccccc1-c1ccccc1	none
Clc1ccc2nc(-c3ccccn3)c(Nc3ccc4c(c3)OCO4)n2c1	WT yeast gro inh 73
Cc1cccc(N=Nc2c(C)nn(-c3ccccc3)c2N)c1C	WT yeast gro inh 83
CC(C)COC(=O)CCn1[nH]c(=O)c2ccccc2c1=O	none
COc1ccc(NC2=C(C(C)=O)C(c3ccccc3)C(C(C)=O)C(C)(O)C2)cc1 (configuration not stated)	none (no result: NPY-Y2 antag, WT yeast gro inh, RAM network inh, NPY-Y1 antag)
N/C(=N\OC(=O)Cc1ccc(-c2ccccc2)cc1)c1ccccn1	WT yeast gro inh 62
Cc1ccc(/C=N/NC(=O)c2ccoc2C)o1	none
Cc1ccc(/C=C/C(=O)Nc2sc(C)c(C)c2C(=O)OC(C)C)o1	none
CCOC(=O)C1=C(CSc2nc(-c3ccccc3)ccc2C#N)OC(N)=C(C#N)C1c1ccccc1 (configuration not stated)	RAM network inh 8.6
c1ccc(CSc2nnc(-c3ccco3)n2Cc2ccco2)cc1	none
COc1ccc(CNC(=O)COC(=O)c2n[nH]c3ccccc23)cc1	RAM network inh 10
CCOC(=O)/C(C#N)=C1\Nc2ccccc2N=C1N(CC(C)C)CC(C)C	WT yeast gro inh 76.3, RAM network inh 8.9
Cc1ccccc1CN(C)CC(=O)Nc1ccccc1-c1ccccc1	WT yeast gro inh 79
COc1ccc(C)cc1S(=O)(=O)Nc1ccc(F)cc1	WT yeast gro inh 62.4
CCc1ccc(NC(=S)N(CCCN2CCOCC2)Cc2ccccn2)cc1	none
Cc1cccn2c(/C=N/OCc3cccc(F)c3)c(-c3ccc(Cl)cc3)nc12	RAM network inh 9.3
COc1ccc(N2C(=O)CC(N3CCN(c4ccc(C(=O)c5cccnc5)cc4)CC3)C2=O)cc1 (configuration not stated)	none
CC(C)(C)N/N=C1\CC(c2ccccc2)Oc2ccccc21 (configuration not stated)	WT yeast gro inh 62
CCCCN(C)C(=S)Nc1ccc(Oc2ccccc2)cc1	WT yeast gro inh 59
COc1ccc(NC(=O)c2ccc(-c3ccccc3C(F)(F)F)o2)cc1	WT yeast gro inh 67
CC(C)(C)NCC(O)COc1c(F)cc(Br)cc1F (configuration not stated)	NPY2 pot ag 66, NPY1 pot ag 51

Screening data as filed in PubChem.
